CHO-K1 Ca antag – counter-screen for M1 antagonists: effect in parental CHO-K1 cells | inhibition, % at 3 µM | 360,000 tested, 0.6% active | ATP-induced calcium, Fluo-8 fluorescence;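 active means inhibition above a per-plate cutoff, the plate's mean sample inhibition plus 3 SD, cut at about 24% in these data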;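 further: 0% = DMSO plus EC80 ATP and 100% = DMSO alone without ATP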
CHO-K1 Ca PAM – nonselective activator or artifact in parental CHO-K1 calcium assay. ATP EC20, Fluo-8 calcium fluorescence; 0% at ATP EC20, 100% at ATP max. activation, % at 3 µM. 360,000 tested, 0.02% active. AID 602247;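 active means activation above the run cutoff, the mean activation of all test compounds plus 3 SD, cut at about 40% in these data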;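 further: peak over basal fluorescence ratio in a 140 s read after ATP addition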
CHO parental Ca – counter-screen: ATP calcium response change in parental CHO cells; parental CHO-K1, ATP-induced calcium, Fluo-8 fluorescence; 330,000 tested, 0.63% active; inhibition, % at 5.6 µM; AID 463079;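 active means inhibition above that plate's mean sample inhibition plus 3 SD, cut at about 26% in these data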;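 further: 0% = ATP-challenged DMSO wells and 100% = DMSO wells without ATP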
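Assay system – parental CHO cells · Reagent – ATP stimulus · Detection – intracellular calcium via Fluo-8 no-wash fluorescent dye · Evaluation – percent inhibition of ATP-evoked calcium rise, normalized to controls · Controls – ATP wells versus no-ATP DMSO wells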
OX1R antag-1 – antagonists of human orexin 1 receptor (OX1R); O43613; OX1R-expressing cells, FRET antagonist read-out; inhibition, % at 6.6 µM; 330,000 tested, 1.8% active; AID 485270; in the data active means inhibition mostly above about 38%, no sharp cut-off; inactive means mostly below about 40%;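 further: 0% = agonist challenge alone and 100% = reference antagonist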
Target sequence (O43613 whole entry, looked up): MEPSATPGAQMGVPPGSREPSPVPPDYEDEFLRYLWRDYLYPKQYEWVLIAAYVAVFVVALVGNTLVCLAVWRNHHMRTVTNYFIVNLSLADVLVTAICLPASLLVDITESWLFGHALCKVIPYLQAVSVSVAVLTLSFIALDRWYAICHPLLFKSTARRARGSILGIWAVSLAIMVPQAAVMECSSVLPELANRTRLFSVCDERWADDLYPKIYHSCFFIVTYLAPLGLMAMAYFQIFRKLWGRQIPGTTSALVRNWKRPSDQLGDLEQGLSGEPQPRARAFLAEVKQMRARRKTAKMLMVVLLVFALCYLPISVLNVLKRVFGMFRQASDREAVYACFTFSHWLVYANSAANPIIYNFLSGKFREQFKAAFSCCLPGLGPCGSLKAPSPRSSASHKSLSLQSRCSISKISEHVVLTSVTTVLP
CHO-K1 Ca ag – nonselective activator or artifact in parental CHO-K1 cells; activation, % at 3 µM; Fluo-8 calcium fluorescence; scaled to maximal ATP response, vehicle zero; 360,000 tested, 0.48% active; in the data active means activation above about 15%;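 further: untransfected CHO-K1 host cells lacking M1 receptor as counterscreen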
OX1R antag-2 – antagonists of human orexin 1 receptor. O43613. CHO/OX1R cells, Fluo-8 calcium fluorescence, orexin A. inhibition, % at 5 µM. 330,000 tested, 0.43% active. AID 434989;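 active means inhibition above its plate's threshold, mean inhibition of all tested compounds on the plate plus 3 SD, cut at about 37% in these data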;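 further: 0% = orexin A challenge wells and 100% = SB-334867-A antagonist wells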
* marks the source's active call; other numbers are inactive results; / = not tested or not shown. This is a sample that favours compounds with a hit; in the whole collection about 2.9% have one here.

SMILES	CHO-K1 Ca antag	CHO-K1 Ca PAM	CHO parental Ca	OX1R antag-1	CHO-K1 Ca ag	OX1R antag-2
COc1cccc(/C=N/NC(=O)c2c(-c3ccccc3)noc2C)c1OC	-8.9	7.5	-20.6	23.1	2.7	-21.6
CCCCn1nnnc1C(c1cc2ccccc2o1)N(CCN(C)C)Cc1ccccc1 (centres undefined)	-12.9	23.4	/	/	5.6	/
CCN(CC)CCNC(=O)c1cc(Br)c(N)cc1OC	35.0*	-13.0	-5.9	5.4	0.3	6.1
CCOC(=O)NC1c2ccccc2Oc2ccccc21	-6.1	3.3	70.2*	4.5	0.2	-3.9
CCOC(=O)C1(C)CCCN(C(=O)c2ccc(OC(F)F)cc2)C1 (centres undefined)	-10.7	23.0	/	/	1.7	/
CCCOC(=O)c1ccc(Oc2c(-c3ccc(O)cc3O)n[nH]c2C)cc1	-11.0	13.2	50.1*	1.5	-0.1	3.7
N#Cc1ccccc1COc1cccc2c1CCCC2O (centres undefined)	-8.7	-2.6	-7.0	4.2	2.2	-11.1
COC(=O)c1sc(NC(=O)COc2cccc(C)c2)nc1C	-4.1	18.5	-6.4	69.2*	0.4	-13.4
O=S(=O)(Nc1cccnc1)c1ccccc1	-6.2	7.7	-5.7	11.2	-0.1	-10.7
Cn1c(N)c(C(=O)COC(=O)Cc2cccc(C(F)(F)F)c2)c(=O)n(C)c1=O	-13.7	12.8	8.3	5.9	3.1	3.0
COC(=O)c1c(NC(=O)C2CC2)sc(C(=O)Nc2ccccc2)c1C	3.8	6.7	-23.8	1.8	8.0	-19.4
COC(=O)C1=C(C)NC(=S)NC1c1ccc(-c2cc(Cl)ccc2Cl)o1 (centres undefined)	3.1	-7.8	-0.9	55.5*	-0.4	-14.7
Cc1csc(N(C)C(=O)CSc2nnc(COc3cccc4ccccc34)o2)n1	5.6	60.9*	-14.8	11.4	-0.5	-22.8
N#CCC(=O)N/N=C/c1cc(-c2ccccc2)n(-c2ccc(Cl)cc2)c1-c1ccccc1	/	/	-9.6	103.6*	/	-19.3
Cc1ccc(C2(c3ccc(C)cc3)NC(=O)N(CC(N)=O)C2=O)cc1	-7.8	-4.2	-17.1	15.9	-0.5	-10.8
COc1ccc(C(CCNCc2ccc(OC)c(OC)c2)c2ccc(F)cc2)cc1 (centres undefined)	7.5	-0.7	3.7	10.2	17.9*	-11.4
O=C1NC(c2cccc([N+](=O)[O-])c2)Oc2ccccc21 (centres undefined)	27.4*	-19.5	-2.2	28.5	-0.8	-3.8
CCOC(=O)Nc1ccc(N2CCOCC2)c(S(=O)(=O)N2CCOCC2)c1	0.3	-26.7	-2.6	23.9	-0.1	-21.7
O=C(NN=C1CCCCC1)Nc1ccccc1Cl	-8.3	14.9	-14.6	34.5	0.6	14.9
Cc1csc(NC(=O)c2ccc3ccccc3n2)n1	1.6	11.8	-14.2	17.8	5.3	-27.7
O=C1c2ccccc2-c2cccnc21	2.5	-0.6	-4.3	46.6*	0.1	-19.8
COCCCN1C(=O)C(=O)/C(=C(/O)c2ccc(S(=O)(=O)N3CCOCC3)cc2)C1c1ccc(OC)cc1 (centres undefined)	-3.6	0.3	0.3	14.6	0.5	2.2
O=C(CN1C(=O)NC2(CCCC2)C1=O)Nc1cc(S(=O)(=O)N2CCOCC2)ccc1OCC(F)(F)F	-13.9	15.3	-0.6	1.8	1.1	-10.4
CC1CCCC(C)N1C(=O)COC(=O)c1ccc([N+](=O)[O-])o1 (centres undefined)	-7.2	3.4	6.3	39.3*	0.2	-21.7
O=C(Nc1ccc2c(c1)OCCO2)C1CCCN(S(=O)(=O)c2cccc3nsnc23)C1 (centres undefined)	-18.9	15.4	-8.5	10.6	6.2	-20.1
SMILES	CHO-K1 Ca antag	CHO-K1 Ca PAM	CHO parental Ca	OX1R antag-1	CHO-K1 Ca ag	OX1R antag-2
COC(=O)c1ccc2c(=O)n(CC3CCCO3)c(SCC(=O)Nc3ccc(OC)cc3OC)nc2c1 (centres undefined)	-9.6	20.5	1.8	6.7	0.7	-19.5
CN(C)c1ccc(CNC(=O)CCNS(=O)(=O)c2cc(Br)cnc2N)cc1	0.5	27.2	-12.0	30.3	1.2	-8.6
CCOC(=O)/C(N=Nc1ccc(C(=O)O)cc1[N+](=O)[O-])=C(\C)O	-13.7	7.0	9.8	50.1	0.5	-3.0
O=C(NC[C@@H]1CCCO1)c1cccc2c1C(=O)c1ccc(Cl)cc1S2(=O)=O	-10.2	-1.8	-11.6	44.9*	2.1	-11.9
CC(C)(C)N1C(=O)c2ccc(C(=O)Nc3nccs3)cc2C1=O	-4.5	7.4	-28.2	14.1	4.1	-33.7
COCCCn1c(O)c(/C=C2\N=C(C#N)C(=Nc3ccc(C)cc3)O2)sc1=S	-3.4	11.9	39.2*	17.4	1.1	34.4
CSCCC(NS(=O)(=O)c1ccc(Cl)cc1)C(=O)OCc1c(Cl)cccc1Cl (centres undefined)	-1.7	12.1	-9.6	66.5*	0.0	-8.4
